Source: PubChem (several laboratories)
Hep lipid drop: modulators of hepatic lipid droplet formation. AML12 mouse hepatocytes, oleate lipid droplets, BODIPY imaging. inhibition, % at 6.5 µM. 240,000 tested, 0.4% active;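 active means lipid droplet intensity inhibited by at least 50%, with more than 500 cells counted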
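Material: mouse AML12 hepatocyte cell line, fixed after treatment; Timing: compound with oleate, overnight; Technique: high-content imaging of BODIPY-stained droplets and DAPI nuclei; Probe or stimulus: oleate, 100 µM final; Dosing: compound at 6.5 µM only.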
NTR1 agonist: activates human neurotensin receptor 1 | P30989 | NTR1-U2OS beta-arrestin-GFP spot imaging, agonist mode | activation, % at 20 µM | 330,000 tested, 0.17% active;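 active means activation at or above 40% of the spot to cytoplasm intensity ratio, with at least 20 cells analyzed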;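 further: 0% = DMSO without peptide and 100% = 100 nM NTR1 peptide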
m5-HT2A agonist: agonists of mouse serotonin 5-HT2A receptor (HTR2A). P35363. CHO-K1 mHTR2A beta-arrestin complementation, luminescence; percent of 30 µM serotonin response. activation, % at 7.6 µM. 360,000 tested, 0.66% active. AID 624169;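 active means activation above a run cutoff, the mean activation of all tested compounds plus 3 SD, cut at about 14% in these data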;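 further: 0% = plate median of compound wells and 100% = 30 µM serotonin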
MC4R barr agon: activates human MC4R beta-arrestin recruitment; AID 540308; 360,000 tested, 0.98% active; activation, % at 8.9 µM; P32245; U2OS MC4R beta-arrestin complementation, luminescence; percent of melanotan II response, DMSO zero;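 active means activation above a per-plate cutoff, the mean activation of sample wells on that plate plus 3 SD, cut at about 8% in these data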
Target sequence (P32245 whole entry, looked up): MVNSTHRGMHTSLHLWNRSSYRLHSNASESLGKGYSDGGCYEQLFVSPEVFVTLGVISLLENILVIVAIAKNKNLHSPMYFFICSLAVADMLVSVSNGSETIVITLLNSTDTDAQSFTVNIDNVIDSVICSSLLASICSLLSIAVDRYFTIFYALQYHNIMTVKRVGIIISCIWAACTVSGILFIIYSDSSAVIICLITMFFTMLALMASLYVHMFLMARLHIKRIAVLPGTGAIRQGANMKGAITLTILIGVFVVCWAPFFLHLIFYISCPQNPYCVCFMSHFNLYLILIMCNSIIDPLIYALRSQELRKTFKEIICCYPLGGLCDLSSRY
PREPL inhibitor: inhibits the human prolyl oligopeptidase-like enzyme | Q4J6C6 | recombinant PREPL, fluorescence polarization activity-based probe | inhibition, % at 5.96 µM | 320,000 tested, 0.68% active | AID 2751; in the data active means inhibition above about 43%;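 further: 0% = enzyme with DMSO and 100% = wells lacking enzyme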
MC4R antagonist: human MC4R antagonism in cAMP assay. P32245. MC4R-expressing cells, MTII-stimulated cAMP, LANCE TR-FRET. inhibition, % at 6.5 µM. 360,000 tested, 0.48% active. AID 540295;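 active means inhibition above its plate's cutoff, the mean of tested wells on that plate plus 3 SD, cut at about 29% in these data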;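 further: 0% = Melanotan II alone and 100% = Melanotan II plus saturating MCL0020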
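System – human MC4R-expressing U2OS cells · Also added – Melanotan II · Dosing – one concentration, 6.5 µM nominal · Timing – 30-min compound, 1-h challenge, 1-h detection, room temperature · Measured by – Eu-cAMP/anti-cAMP TR-FRET, emission 671 nm · Replicates – singlicate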
Numbers without * were called inactive; · = no result shown; ! = not active in a repeat. An excerpt weighted towards active compounds, which were near 2.7% of everything screened.

SMILES	Hep lipid drop	NTR1 agonist	m5-HT2A agonist	MC4R barr agon	PREPL inhibitor	MC4R antagonist
NC(Cc1cc(O)c(O)cc1O)C(=O)O (stereo not drawn)	·	3.1	·	·	67.0*	·
Nc1cc(C(=O)Nc2ccccc2F)ccc1N1CC2CC(C1)c1cccc(=O)n1C2 (stereo not drawn)	·	·	1.0	1.0	·	-4.7
CC(C)[C@@]1(NC(=O)[C@@H]2C=C3c4cccc5[nH]cc(c45)C[C@H]3N(C)C2)O[C@@]2(O)[C@@H]3CCCN3C(=O)[C@H](Cc3ccccc3)N2C1=O	11.1	·	·	·	·	·
O=C1NC(=O)[C@]2(Cc3ccccc3N3CCN(c4ccccc4)CC32)C(=O)N1c1ccccc1 (stereo partly drawn)	·	0.5	7.2	1.8	18.2	16.7
Cc1cc(Cl)ccc1OC(C)C(=O)O (stereo not drawn)	·	2.3	14.8*	0.5	-1.4	6.3
C=CCN1C(=O)NC(=O)/C(=C\c2ccc(-c3ccccc3[N+](=O)[O-])o2)C1=O	1.1	14.7	0.1	0.2	10.4	12.6
OC(COCc1ccc(Cl)cc1)CN1CC=C(c2ccccc2)CC1 (stereo not drawn)	·	-1.0	19.3*!	-0.8	0.1	5.2
O=C(NCC1=C(c2ccc3ccccc3c2)C[C@@H]2CC[C@H]1N2Cc1ccco1)c1nccs1	·	·	-2.3	4.3	·	7.0
COC1CC(OC2CCC3(C)C(CCC4C3CCC3(C)C(C5=CC(=O)OC5)C(OC(C)=O)CC43O)C2)OC(C)C1OC1OC(COC2OC(CO)C(O)C(O)C2O)C(O)C(O)C1O (stereo not drawn)	2.5	·	·	·	-2.8	·
C/C1=C\[C@@H](C)C/C=C/[C@H]2[C@@H]3O[C@]3(C)[C@@H](C)[C@H]3[C@H](Cc4c[nH]c5ccccc45)NC(=O)[C@]32C(=O)/C=C/C(=O)[C@@H]1O	8.4	19.3	21.6*	-1.6	12.1	-13.2
COc1ccc2[nH]cc(C3=CCNCC3)c2c1	·	-4.3	·	·	50.7*	·
CC(=O)OC1CC[C@]2(C#N)[C@H]3CC[C@]4(C)[C@H](C5C=CC(=O)O5)CCC4(O)C3CCC2(O)C1 (stereo partly drawn)	·	-0.4	5.5	14.3*	-9.9	14.7
CC(=O)OC1CC(OC2C(O)CC(OC3C(O)CC(OC4CCC5(C)C(CCC6C5CCC5(C)C(C7=CC(=O)OC7)CCC65O)C4)OC3C)OC2C)OC(C)C1OC1OC(CO)C(O)C(O)C1O (stereo not drawn)	·	·	-0.1	33.0*	·	-4.7
O=C(O)c1cc[c]([Hg][Cl])cc1	·	0.4	1.5	-2.1	-5.8	70.2*
COc1cccc(C(c2nnnn2Cc2ccccc2)N2CCC3(CC2)C(=O)NCN3c2ccccc2)c1OC (stereo not drawn)	·	·	2.2	·	·	·
CC(C)CC(=O)NC(Oc1ccc(Cl)cc1)C(Cl)(Cl)Cl (stereo not drawn)	·	1.1	7.2	8.5*	-16.6	11.8
C[C@@H]1O[C@@H](O[C@H]2C[C@@H](O)[C@]3(CO)[C@H]4[C@H](O)C[C@]5(C)[C@@H](C6COC(=O)C6)CC[C@]5(O)[C@@H]4CC[C@]3(O)C2)[C@H](O)[C@H](O)[C@H]1O (stereo partly drawn)	-5.3	0.9	9.1	23.9*	-0.3	6.3
COC(=O)[C@@]1(Sc2ccc(C)cc2)CC(=O)N(P(=O)(OC)OC)[C@@H]1c1ccccc1	·	·	2.5	·	·	·
CC1OC(OC2CC(O)C3(CO)C4C(O)CC5(C)C(C6=CC(=O)OC6)CCC5(O)C4CCC3(O)C2)C(O)C(O)C1O (stereo not drawn)	·	·	-1.4	16.1*	·	13.1
COc1ccc(CC2NCC(O)C2OC(C)=O)cc1 (stereo not drawn)	·	·	0.6	-1.2	·	17.2
CCCC(=O)NC(Oc1ccc(OC)cc1)C(Cl)(Cl)Cl (stereo not drawn)	1.6	-3.3	1.8	-0.7	15.4	2.2
CC(=O)OC(C)(C)/C=C/C(=O)[C@](C)(O)[C@H]1[C@H](O)C[C@@]2(C)[C@@H]3CC=C4[C@H](C[C@H](O)C(=O)C4(C)C)[C@]3(C)C(=O)C[C@]12C	136.6*	·	13.9	-0.5	·	-15.4
O=c1[nH]c(=O)n(Cc2ccccc2Cl)c(O)c1/C=C1/C=CC=N1	2.3	1.2	2.3	-1.4	-0.5	-10.3
CC(C)(C)n1nnnc1C(c1cccs1)N1CCC2(CC1)C(=O)NCN2c1ccccc1 (stereo not drawn)	·	·	1.1	·	·	·
O=C1NC(=O)N(Cc2ccccc2)C(=O)/C1=C/c1cnn(-c2ccccc2)c1	2.8	46.9*	·	·	4.8	·
SMILES	Hep lipid drop	NTR1 agonist	m5-HT2A agonist	MC4R barr agon	PREPL inhibitor	MC4R antagonist
COc1cc(/C=C(/C)[N+](=O)[O-])ccc1OCc1ccccc1Cl	-1.9	38.9	-6.5	-5.5	20.0	32.1*
CN(C)c1ccc(C(=O)N/N=C/C23CC[C@@H](O)CC2(O)CC[C@@H]2[C@@H]3CCC3(C)C(C4=CC(=O)OC4)CCC23O)cc1 (stereo partly drawn)	-4.4	-1.7	-1.3	13.8*	7.8	-7.0
OC(CN1CC=C(c2ccccc2)CC1)c1ccccc1 (stereo not drawn)	2.9	-0.3	-3.3	-1.4	5.0	7.8
O=c1c2ccccc2nc(-c2ccccc2Cl)n1-c1cccc(O)c1	-1.1	0.0	5.0	-1.5	·	-4.5
CC(C)C[C@H]1C(=O)N2CCCC2[C@]2(O)O[C@](NC(=O)[C@@H]3C=C4c5cccc6[nH]cc(c56)CC4N(C)C3)(C(C)C)C(=O)N12 (stereo partly drawn)	-6.9	-2.8	29.9*	-0.4	37.4	-0.9
CC(C)[C@H]1C(=O)N2CCC[C@H]2[C@]2(O)O[C@](NC(=O)[C@@H]3C=C4c5cccc6[nH]cc(c56)C[C@H]4N(C)C3)(C(C)C)C(=O)N12	1.3	0.4	48.6*	-0.8	46.1*	-2.5
COC(=O)C1=C(c2ccc(Cl)c(C(F)(F)F)c2)C[C@@H]2CC[C@H]1N2C(=O)N1CCC(C)CC1	·	1.3	-8.3	-2.6	-6.2	-0.3
Cc1cc(C)cc(N2C(=O)NC(=O)/C(=C\c3cccn3-c3ccc(Cl)cc3)C2=O)c1	·	49.7*	0.5	3.6	-8.6	5.2
CCCCOc1ccc(CCN)cc1Cl	-12.5	0.3	7.4	8.3*	-3.5	5.3
O=C1NC(=O)N(Cc2ccco2)C(=O)/C1=C/c1ccc(-c2cccc([N+](=O)[O-])c2)o1	-15.7	58.0*	4.7	-0.6	16.2	31.0*
O=C1NCN(c2ccccc2)C12CCN(C(CCc1ccccc1)c1nnnn1C1CCCCC1)CC2 (stereo not drawn)	·	·	-1.1	·	·	·
COC(=O)C1=C(c2ccc(F)cc2F)C[C@@H]2CC[C@H]1N2C(=O)N1CCC(O)CC1	·	-1.1	6.9	1.5	10.2	-4.1
Cc1cc(Cl)ccc1OCC(=O)O	·	1.3	-0.6	-0.2	-1.0	8.0
CC(=O)C1CCC2(O)C3CCC4=CC(=O)CCC4(C)C3CCC12C (stereo not drawn)	·	·	-1.2	2.2	·	1.5
Clc1ccc(N2CCN(Cc3ccccc3Cl)CC2)cc1	-5.0	5.5	9.6	1.1	10.1	14.0
